Results gathered from unrelated publications.
Each line is one published result; the experiments were not run side by side. ≈ marks a conversion by molar mass, not a printed value.

COc1cc2c3c(n(CCCNCCO)c(=O)c2cc1OC)-c1cc2c(cc1C3=O)OCO2  GI50 (SN12C; cell growth or viability): < 0.01 µM
O=C(Oc1ccc(Cl)cc1)[c-]1cccc1.[Fe+2].c1cc[cH-]c1  IC50 (MCF-10A; cell growth or viability, MTT; 72 h): 500 µM
CC(C)CCC[C@@H](C)[C@H]1CC[C@H]2[C@@H]3CCC4=CC(=O)CC[C@]4(C)[C@H]3CC[C@]12C  IC50 (Leishmania mexicana; parasite growth; 48 h, promastigote): 81 µM
CCCCCCC/C=C/C(=O)N1C(=O)/C(=C(\O)c2ccc(O)cc2)C(=O)C1CC(C)C (stereo not shown)  MIC (Burkholderia cepacia; microbial growth; ATCC25416): 100 µg/mL (≈ 234 µM)
O=C(N/N=C1\C(=O)N(Cc2ccccc2)c2ccc(Cl)cc21)c1cc2ccccc2[nH]1  IC50 (MCF-10A; cell growth or viability; 72 h): 2 µM
NS(=O)(=O)c1cc(C(=O)O)c(NCc2ccco2)cc1Cl  inhibition (human PBMC; cell migration; 10 µM): 89%
CCCCCCC/C=C/C(=O)N1C(=O)/C(=C(/C)O)C(=O)C1Cc1ccc(OC(C)(C)C)cc1 (stereo not shown)  MIC (Burkholderia cepacia; microbial growth; ATCC25416): > 200 µg/mL
C[C@]12CCC(=O)C(O)=C1CC[C@@H]1[C@@H]2CC[C@]2(C)C(=O)CC[C@@H]12  IC50 (CAL-27; cell growth or viability; 72 h): > 20 µM
CCCCCCCCCCCCCCCC(=O)N(C)[C@H](CO)C(=O)N[C@H](C)C(=O)NCC(=O)N(C)[C@@H]1C(=O)N[C@@H](C)C(=O)N[C@H](C(=O)O)Cc2ccc(O)c(c2)-c2cc1ccc2O  MIC (Latilactobacillus sakei; microbial growth): > 128 µg/mL
CCCCCCC/C=C/C(=O)N1C(=O)/C(=C(/C)O)C(=O)C1Cc1ccc(O)cc1 (stereo not shown)  MIC (Burkholderia cepacia; microbial growth; ATCC25416): > 200 µg/mL
CN(c1ccccc1)S(=O)(=O)c1cc(C(=O)NCc2ccco2)ccc1Cl  inhibition (human PBMC; cell migration; 10 µM): 82%
CCC1(c2ccc(N)cc2)CCC(=O)NC1=O (stereo not shown)  IC50 (MCF-10A; cell growth or viability, CCK-8; 48 h): > 50 µM
CCCCCCC/C=C/C(=O)N1C(=O)/C(=C(/C)O)C(=O)C1CCCCN (stereo not shown)  MIC (Burkholderia cepacia; microbial growth; ATCC25416): > 200 µg/mL
